# Assay outcomes deposited in PubChem BioAssay by Sanford-Burnham Center for Chemical Genomics.
# In the library only some 2.5% were active in any assay of this set; here they are far more common.
# SENP6 block: inhibitors of human SENP6 protease | Q9GZR1 | Recombinant SENP6 catalytic domain, aminoluciferin luminescence | inhibition, % at 10 µM | 330,000 tested, 1.8% active | AID 2599;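 active = inhibition above about 50% at the single tested dose, limit read from the data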;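 note: plate controls were DMSO wells with enzyme for no effect and DMSO wells lacking enzyme for full effect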
# SENP8 block-1: SENP8 protease inhibition; AID 2540; 330,000 tested, 1.2% active; purified SENP8, Z-RLRGG-aminoluciferin cleavage, luminescence; inhibition, % at 10 µM; Q96LD8; in the data active = inhibition above about 50%
# Target sequence (Q96LD8 whole entry, looked up): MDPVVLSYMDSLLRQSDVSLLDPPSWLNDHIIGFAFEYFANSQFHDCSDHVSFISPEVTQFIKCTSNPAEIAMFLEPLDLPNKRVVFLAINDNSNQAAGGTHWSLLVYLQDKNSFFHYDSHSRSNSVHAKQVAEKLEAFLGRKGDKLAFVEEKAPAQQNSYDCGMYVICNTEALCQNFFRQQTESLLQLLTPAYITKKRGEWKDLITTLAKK
# SENP1 inh: inhibitors of human SENP1 SUMO protease catalytic domain. Q9P0U3. recombinant SENP1 catalytic domain, CyPet-SUMO1-YPet FRET cleavage. inhibition, % at 10 µM. 360,000 tested, 0.21% active. AID 624204;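 active = inhibition at least 30% at 10 µM, raw YFP signal under a set limit, fluorescence ratio 0.5 to 1.5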;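 note: 0% = enzyme with DMSO and 100% = no enzyme wells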
#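 Compound: 10 µM single point, 0.5% DMSO; Test system: hSENP1 catalytic domain, recombinant; Timing: 50 min reaction at room temperature; Technique: FRET, CFP and YFP emission; Control set: no-enzyme wells low, DMSO-plus-enzyme wells high control.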
# SENP7 inh: blocks the human protease SENP7; Q9BQF6; recombinant SENP7, Z-RLRGG-aminoluciferin luminescence, 40 min; inhibition, % at 5 µM; 330,000 tested, 1.5% active;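 active = inhibition above about 50% at the single test dose, limit read from the data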;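 note: plate controls were DMSO with enzyme for no effect and no enzyme buffer wells for full effect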
# Target sequence (Q9BQF6 706-1050 limits assumed): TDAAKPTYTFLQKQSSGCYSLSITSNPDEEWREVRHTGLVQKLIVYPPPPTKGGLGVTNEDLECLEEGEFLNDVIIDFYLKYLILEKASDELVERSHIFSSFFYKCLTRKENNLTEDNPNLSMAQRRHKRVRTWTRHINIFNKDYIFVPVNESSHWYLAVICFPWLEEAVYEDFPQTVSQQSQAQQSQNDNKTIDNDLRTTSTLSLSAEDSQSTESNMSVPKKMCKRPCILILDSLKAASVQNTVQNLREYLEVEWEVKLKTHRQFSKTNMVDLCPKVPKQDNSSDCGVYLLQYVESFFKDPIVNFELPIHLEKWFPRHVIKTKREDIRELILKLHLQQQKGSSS
# SENP8 block-2: inhibitors of human SENP8 protease. Q96LD8. recombinant SENP8, Nedd8 substrate fluorescence. inhibition, % at 20 µM. 360,000 tested, 0.64% active; in the data active = inhibition mostly above about 40%, no sharp cut-off; inactive = mostly below about 27%
# SENP8 confirm: confirmation of human SENP8 protease inhibitors | Recombinant SENP8, Z-RLRGG-aminoluciferin luminescence, 60 min | 6,200 tested, 40% active | shares compounds with SENP7 inh | inhibition, % at 12.5 µM;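 active = mean inhibition across replicates above about 50%, limit read from the data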
# SENP6 confirm: confirmation of human SENP6 protease inhibitors | shares compounds with SENP7 inh | recombinant SENP6, Z-RLRGG-aminoluciferin luminescence | inhibition, % at 12.5 µM | 6,200 tested, 58% active | AID 488915
# SENP7 confirm: human SENP7 inhibition, confirmed; AID 488917; inhibition, % at 12.5 µM; 6,200 tested, 69% active; recombinant SENP7, Z-RLRGG-aminoluciferin luminescence, 40 min; shares compounds with SENP7 inh
# Casp3 select: caspase-3 inhibition (SENP selectivity assay) | shares compounds with SENP7 inh | purified caspase-3, Z-DEVD-aminoluciferin luminescence, 60 min | inhibition, % at 12.5 µM | 6,200 tested, 60% active | AID 488918;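 active = mean inhibition above about 50%, limit read from the data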;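 note: plate controls were enzyme with DMSO for no effect and wells without caspase-3 for full effect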
# SENP luc ctr: luminescence interference (SENP counter-screen); shares compounds with SENP7 inh; Pre-incubated SENP8/Z-RLRGG-aminoluciferin, luciferase luminescence interference; inhibition, % at 12.5 µM; 6,200 tested, 39% active;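 active = mean inhibition above about 50% when retested at one dose, limit read from the data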;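 note: plate controls were DMSO wells with completed reaction for no effect and substrate without enzyme for full effect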
# Starred values were filed as active, the others as inactive; i = inactive; / = no result shown.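 Rule for the calls, unless noted: active = mean inhibition above about 50% in the one-dose retest (limit read from the data); inactive = the rest.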
SMILES,SENP6 block,SENP8 block-1,SENP1 inh,SENP7 inh,SENP8 block-2,SENP8 confirm,SENP6 confirm,SENP7 confirm,Casp3 select,SENP luc ctr
COC(=O)c1sccc1NC(=O)c1ccc(C)o1,-17.5,-5.5,0.8,-9.9,-20.6,/,/,/,/,/
O=C(CCC(=O)OCCCC(F)(F)C(F)(F)F)Nc1ccccc1,-21.7,-0.4,2.2,99.3*,15.5,-2.1,-1.2,-6.1,-4.6,-3.8
O=C(Nc1nc2ccc(S(=O)(=O)N3CCCC3)cc2s1)c1cccs1,25.8,-6.5,2.4,0.8,-301.2,/,/,/,/,/
CCNC(=S)Nn1cnc2ccccc21,-26.6,1.9,3.6,8.5,20.5,/,/,/,/,/
O=C(Nc1cccnc1)c1cc(-c2ccc(F)cc2)on1,64.0*,56.3*,3.2,76.5*,15.8,10.1,21.6,39.1,31.5,2.2
O=C1Nc2ccccc2N(O)N1c1cc(-c2ccccc2Cl)no1,-47.3,-9.2,2.2,9.1,27.3,/,/,/,/,/
O=C(CCl)Oc1ccc2occ(C(=O)c3cccs3)c2c1,63.2*,26.5,1.2,37.7,13.9,31.8,29.5,66.0*,40.0,29.5
COc1ccc(NC(=O)N2CCC(n3cnc4ccccc43)CC2)cc1,-12.6,-6.8,-0.7,-2.3,13.1,/,/,/,/,/
CN(C)c1ccnc2sc3c(SCc4ccc(Cl)cc4)ncnc3c12,2.5,-8.5,-27.2,57.7*,-101.3,-2.3,5.1,3.3,19.4,9.1
CCOc1ccc(C(=O)Nc2ccccc2C(=O)O)cc1,60.7*,30.7,1.8,15.7,8.4,76.7*,72.2*,93.5*,85.2*,78.5*
Cc1ccc(-c2csc(N/N=C/c3ccco3)n2)cc1,6.7,-0.2,-5.5,6.2,-21.0,/,/,/,/,/
COc1ccc(C(CC(=O)c2ccc(O)cc2)S(=O)(=O)c2ccc(C)cc2)cc1 (centres undefined),49.7,27.6,-1.5,55.2*,4.8,52.0*,22.3,69.3*,18.3,58.3*
CC1CCCN(CCCNC(=O)c2coc3nc4ccccc4nc23)C1 (centres undefined),80.8*,59.3*,-11.8,50.6*,-403.4,73.4*,65.7*,86.1*,88.6*,75.4*
O=C(Nc1nnc(-c2ccco2)s1)C1CC1,-0.5,-1.2,0.6,4.7,-40.0,/,/,/,/,/
Cc1ccc(N2C(=O)c3ccccc3C2=O)cc1Cl,35.1,19.5,1.4,51.1*,19.4,8.2,10.8,3.3,18.8,-3.3
Oc1c(N=Nc2ccc(F)cc2)ccc2ccccc12,81.7*,85.8*,11.7,98.6*,42.2*,38.1,45.3,21.4,78.3*,12.0
COc1ccc(C(=O)c2ccc(OC)c(Br)c2)cc1Br,98.0*,-2.2,-0.3,10.0,11.9,10.9,7.4,8.7,3.2,4.3
Cc1[nH]n(-c2ccc([N+](=O)[O-])cc2)c(=O)c1C=NCCN1CCN(C(=O)c2cccc(F)c2)CC1,90.3*,67.1*,5.5,88.4*,14.6,9.4,10.4,5.5,49.1,56.9*
CCCC(=O)Nc1ccc(-c2csc(-c3cccnc3)n2)cc1,8.6,-13.8,1.8,-15.2,-113.2,/,/,/,/,/
O=C(Nc1nc2ccc(F)cc2s1)c1cccs1,91.4*,91.9*,0.0,94.8*,-95.2,66.6*,96.0*,102.7*,93.2*,80.9*
COc1ccccc1N=C(C)C1=C(O)CSC1=O,-10.4,-6.0,-17.9,9.1,27.8,/,/,/,/,/
CC(C)Oc1ccc(CN2CCC(n3nccc3NC(=O)C3CC3)CC2)cc1,13.1,7.3,1.4,0.3,0.0,/,/,/,/,/
O=C(CSCc1ccc(F)cc1)Nc1ccccc1,-4.2,2.9,-0.2,65.1*,4.0,7.1,6.5,-0.2,-2.8,-2.0
O=C(NC(=S)Nc1ccccc1N1CCOCC1)c1ccc(-c2ccccc2F)o1,4.2,-2.3,0.7,-4.9,0.4,/,/,/,/,/
O=C(Nc1cccc(Cl)c1)Nc1ccccc1C(=O)NCc1ccco1,72.6*,67.9*,0.3,76.0*,-403.5,14.1,46.8,95.6*,42.6,46.3
SMILES,SENP6 block,SENP8 block-1,SENP1 inh,SENP7 inh,SENP8 block-2,SENP8 confirm,SENP6 confirm,SENP7 confirm,Casp3 select,SENP luc ctr
CCOC(=O)N1CCN(C(=O)c2c(Cl)cnn2C)CC1,8.2,4.4,-0.8,0.3,7.1,/,/,/,/,/
Cc1ccc(N=Cc2sc(O)c3ccccc23)cc1,67.6*,85.8*,-23.7,76.4*,-60.2,90.5*,92.2*,99.5*,74.2*,46.7
CC(CC(=O)N1CCc2ccccc21)n1cccn1 (centres undefined),12.2,-2.1,-1.4,12.8,0.5,/,/,/,/,/
O=C(NN/C(=N/S(=O)(=O)c1ccc(Cl)cc1)c1ccccc1)c1ccc(O)cc1,95.7*,95.1*,0.2,97.2*,-59.5,72.6*,62.6*,89.1*,87.4*,87.5*
COc1ccc(N(CC(=O)Nc2cc(C)ccc2C)S(=O)(=O)c2ccccc2[N+](=O)[O-])c(OC)c1,11.4,-5.7,3.1,-6.0,15.4,/,/,/,/,/
COc1ccc2cc3cc(C(=O)N4CCCCC4C)oc3nc2c1 (centres undefined),63.8*,51.7*,1.7,66.8*,-410.2,63.8*,60.6*,87.6*,75.2*,22.3
O=[N+]([O-])c1cc(Cl)ccc1-c1nc(-c2ccncc2)no1,2.7,12.8,1.7,6.1,5.4,/,/,/,/,/
CC(=O)Nc1ccc(OCc2ccc3c(c2)OCO3)cc1,82.4*,67.6*,1.8,84.7*,15.6,74.9*,74.1*,93.4*,87.8*,51.3*
CCCCN1C(=O)C(=Nc2cccc3cnccc23)c2ccccc21,87.0*,10.7,-0.4,81.4*,-398.3,-9.6,-3.3,-7.2,-1.9,-7.2
COc1ccc(NC(=O)O/N=C/c2c(C)nn(C(C)(C)C)c2C)cc1,1.6,-2.5,0.8,1.4,9.2,/,/,/,/,/
CC(=O)N1CCn2c3c(c(=O)c4cc(C)ccc42)CCC31 (centres undefined),55.0*,42.8,-36.3,28.3,-102.9,14.2,24.4,5.0,2.0,-0.9
Fc1cccc(Cl)c1/C=C/c1cnc2ccccc2n1,96.4*,96.2*,-20.3,10.5,-83.9,13.0,84.0*,66.2*,57.8*,74.1*
Cc1ccc(NC2=C(N3CCCCC3)C(=O)c3ccccc3C2=O)cc1,65.7*,52.2*,-108.2,-20.8,81.9*,7.7,89.8*,73.5*,95.1*,10.1
Cc1cccc(C)c1NC(=O)C1(C)CN(S(C)(=O)=O)CC(=O)N1Cc1cccc(F)c1 (centres undefined),/,/,-7.0,/,4.2,/,/,/,/,/
